Test: Toxicity liver stage against HepG2, at 10uM
Format: cell-based
Parameters: test concentration 10 uM, cell line HepG2-A16-CD81EGFP
Details: human, HepG2-A16-CD81EGFP cells; read-out: INHIBITION
Summary of the method: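 Uninfected HepG2-A16-CD81EGFP cells, 3 × 10^3 per well, 1536-well, plated on prespotted compound at 10 μM final, parasite-free screening media added to match infected plates; puromycin 10 μM positive, DMSO 0.5% negative; run in parallel with 48 h PbLuc assay at 37 °C, 5% CO2; viability by CellTiter-Glo luminescence, normalized to controls.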

Structure (SMILES) | cytotoxicity at 10 µM
Cc1cc(C(=O)NCc2ccnc(OCC(F)(F)F)c2)on1 | -9.63%
Cc1nc(Nc2ncccn2)cc(C2CCCN2C(C)C)n1 (stereo unspecified) | -17.3%
Cc1cc(CN(C)C(=O)CC(C)C)no1 | -3.57%
CCCOc1cccc(OCc2ccon2)c1 | -4.9%
Cc1cc(C(=O)NCc2cccs2)c2c(C3CCCN3)noc2n1 (stereo unspecified) | 6.36%
COc1ccc(NC(=O)c2ccccc2NCc2ncnn2C)cc1 | 2.06%
O=C(Nc1cc(-c2ccncc2)no1)C1CC1 | -4.18%
O=C(OCc1ccccc1)C1CCCN1Cc1nc(C2CC2)no1 (stereo unspecified) | -5.43%
CN(C)C(=O)c1nc(CN2CC(Cc3ccccc3)CC2=O)no1 (stereo unspecified) | -0.849%
COCCc1noc(-c2ccc(=O)[nH]c2)n1 | -3.61%
CS(=O)(=O)N1CCN(c2cnnc(N3CCCC3)c2)CC1 | 2.24%
CN(C)C[C@@H]1C[C@@H]2CN(c3ncc(F)cn3)CC[C@@H]2N1C | 4.53%
O=c1[nH]c2cn(-c3ccc(F)cc3)c(=O)n2n1Cc1cccc(Cl)c1 | 6.59%
Cn1cc(C(=O)Nc2ccc3c(c2)CN(C(=O)c2ccco2)CC3)nn1 | 0.0452%
c1cc(-c2cn[nH]c2)ccc1CN1CCNCC1 | 0.866%
Cc1cc(=O)[nH]c(-n2nc(C)c(CCC(=O)NCC(C)C)c2C)n1 | 2.28%
CNC(=O)c1cccc(CC2COCCN(Cc3ccsc3)C2)n1 (stereo unspecified) | -0.257%
COc1ccc(CC(=O)NCC(O)c2sccc2C)cc1OC (stereo unspecified) | 11.4%
O=C(O)C1(Cc2ccc(-c3cccs3)cc2)CCNC1 (stereo unspecified) | -0.74%
c1cnc(N2CCC(C3CCN(CCCn4cccn4)C3)CC2)nc1 (stereo unspecified) | 7.5%
CC(C)CN1C(=O)C[C@@H]2[C@@H]1CCN2Cc1cccc(C#N)c1 | -66.4%
CN1CCCC2(CCN(C(=O)CCn3cncn3)C2)C1=O (stereo unspecified) | -11%
c1ccc(CCc2n[nH]c(C3CCC3)n2)cc1 | -3.58%

Structure (SMILES) | cytotoxicity at 10 µM
COCCNC(=O)CCC1CCN(Cc2cccc(SC)c2)CC1 | 14.6%
O=C(Cn1cnc2ccsc2c1=O)c1ccc2c(c1)OCCO2 | 3.1%
CS(=O)(=O)Cc1nc(CNc2c(F)cc(F)cc2F)cs1 | -4.73%
Cc1ccc(CN2CCCC(c3cnccn3)C2)s1 (stereo unspecified) | 2.46%
CC(=O)N1CC[C@@H]2CN(C(=O)c3ccco3)CCO[C@@H]2C1 | 2.93%
Cc1nc(C2CCCN(C(=O)c3cccc4c3OCO4)C2)sc1C (stereo unspecified) | -8.72%
CN(C)C1CCCN(C(=O)NCCNC(=O)C2CCCCC2)C1 (stereo unspecified) | -1.69%
c1cc(CN2CCc3ncnc(C4CCOC4)c3CC2)ccn1 (stereo unspecified) | -0.703%
c1cc2c(cc1Cn1cc(C3CCOC3)nn1)CCCO2 (stereo unspecified) | 2.03%
COCCS(=O)(=O)N(Cc1cscn1)c1ccccc1 | -3.3%
CCc1nc(CN2CCCN(C(=O)COC(C)C)CC2)cs1 | -15%
CSC1(CNC(=O)NC(C)c2ccc(F)c(F)c2)CCOCC1 (stereo unspecified) | 1.71%
Cc1ccc(CN2CCc3ncnc(-c4cccnc4)c3CC2)o1 | 1.06%
CCN(CC(=O)N(C)C)C(=O)c1nc(C)n(-c2ccccc2Cl)n1 | 7.3%
CC(C(=O)Nc1cnn(CC(N)=O)c1)c1ccc(Cl)s1 (stereo unspecified) | 10.9%
O=C(Nc1cccnc1)[C@H]1C[C@H]2CN(C(=O)NC3CCCC3)C[C@@H]1O2 | 2.96%
COc1ccc(-c2nnc(SC(C)C(=O)NC3CCCC3)[nH]2)c(OC)c1 (stereo unspecified) | 36.4%
CNc1snc(C)c1C(=O)N1CCCC(n2ccnc2C)C1 (stereo unspecified) | -14.1%
Cc1ccc(NC(=O)Nc2cnc(N3CCN(C)CC3)nc2)c(Cl)c1 | 6.07%
O=C(c1cc[nH]n1)N(Cc1cccc(O)c1)CC1CC1 | 8.27%
Cc1cc(CN(C)C(=O)CN2CCCCCC2=O)no1 | 7.41%
CCN(CCNS(=O)(=O)C1CCOCC1)C(=O)OC(C)(C)C | -1.8%
Cc1nc2c(c(=O)n1C)CN(C(=O)C1CCCN(C(=O)N(C)C)C1)C2 (stereo unspecified) | -5.18%

Structure (SMILES) | cytotoxicity at 10 µM
Cc1ccc2c(c1)C(NC1CCN(C)CC1)CCCO2 (stereo unspecified) | -8.2%
Cc1noc(C)c1CNCC1CCN(CC(O)c2ccccc2)CC1 (stereo unspecified) | -0.65%
NC(=O)CN(Cc1ccc(Br)cc1)C(=O)c1ccccn1 | 6.85%
Cn1cnnc1C1CCCN(C(=O)NCc2ccccc2)C1 (stereo unspecified) | -14%
CCn1ccnc1CN1CCN(CC(=O)NC(C2CC2)C2CC2)CC1 | -19.4%
COc1cc2c(cc1OC)CN(C(=O)NCC1CCCO1)CC2 (stereo unspecified) | -16%
CNC(=O)[C@H]1C[C@@H]2CN(C(=O)c3ccc(C)o3)C[C@@H]2N1S(C)(=O)=O | -2.33%
Cn1nc(C(=O)N2CCCC2)c2c1CN(CC1CCOCC1)C2 | -2.51%
CCS(=O)(=O)N1CCc2c(nc(C3CCCN3)nc2NC)C1 (stereo unspecified) | -10.2%
CC(=O)N1CCN(C(=O)NCc2ccccc2Cn2ccnc2)CC1 | 0.243%
CC(=O)N1CCCCC1c1cc(C(=O)N2CCOCC2)[nH]n1 (stereo unspecified) | -3.68%
Cc1cc(-c2ccnn2C)nc(C2CCCN(S(C)(=O)=O)C2)n1 (stereo unspecified) | 3.33%
CC(=O)N(Cc1noc(C2CC2)n1)C1CCN(Cc2ccncc2)C1 (stereo unspecified) | -13.8%
CN(C(=O)C(c1c(F)cccc1Cl)N(C)C)c1nccs1 (stereo unspecified) | -58%
O=C(NC1CCCC1)[C@H]1CC[C@@H]2[C@@H](CCN2c2ncc(F)cn2)O1 | 0.441%
COCCN1C(=O)[C@@H]2CC[C@H]1CN(C(=O)Cc1c(F)cccc1Cl)C2 | -1.02%
CC(=O)N1CCN(S(=O)(=O)c2ccc(C)c(F)c2)CC1 | -9.42%
Cc1cnccc1NC(=O)CCc1ccsc1 | -3.51%
CO[C@H]1CN(CC2CCOCC2)[C@@H]2CCCO[C@H]12 | -100%
COc1cc2cc3c(nc2cc1OC)OCCN(Cc1ccco1)C3 | -0.116%
Cc1csc(CN2C[C@@H]3CN(S(C)(=O)=O)CCO[C@@H]3C2)n1 | -98.3%
Cc1n[nH]c(C2CN(CCCOc3cccc(Cl)c3)CCO2)n1 (stereo unspecified) | -5.57%
Cc1nn(C2CCCC2)c2c1C(c1ccc3c(c1)OCO3)SCC(=O)N2 (stereo unspecified) | -1.52%

Structure (SMILES) | cytotoxicity at 10 µM
O=C1C(Nc2nccn3cnnc23)CCCN1c1ccccc1Cl (stereo unspecified) | 9.05%
Cc1ccc(NC(=O)Cc2cnc3n(C)c(=O)[nH]c(=O)n23)cc1 | 8.24%
COc1ccc(OC)c(C2CCN(Cc3nc(C)n4ccccc34)C2)c1 (stereo unspecified) | -8.66%
CC(C)N(C)Cc1nnc2n1CCN(Cc1ccncc1)CC2 | -2.42%
CN(C)C(=O)CNC(CC(F)(F)F)c1ccc(F)cc1 (stereo unspecified) | -3.08%
CCOC(C)C(=O)N(C)C1CCN(c2ccc(OC)cc2)CC1 (stereo unspecified) | -1.57%
Cc1c[nH]c(CN(C)C(=O)CCn2cnc3ccccc32)n1 | 9.67%
CN1CCCC1c1cc2cccnc2n1Cc1ccc(F)cc1 (stereo unspecified) | 5.44%
CCn1c(CN2CCOC(Cn3cncn3)C2)nc2c(F)cccc21 (stereo unspecified) | -5.42%
CSCCCNC(=O)C(c1cccc(F)c1)N(C)C (stereo unspecified) | 0.28%
Cc1noc(C2CCN(C(C)c3nc(C4CC4)no3)CC2)n1 (stereo unspecified) | 7.57%
CCN(CCO)C[C@@H]1CN(C(=O)c2ccc(C)s2)C[C@@H]1CO | 12.1%
CC(C)OCCCNC(=O)CN1CCN(c2nccs2)C(C)C1 (stereo unspecified) | 1.4%
COCc1nccc(C2CCCN(Cc3cccc(C#N)c3)C2)n1 (stereo unspecified) | 18.7%
O=C(c1cn(Cc2ccccc2)c2ncccc12)N1CCCCC1 | 1.2%
CN1CCN(C(=O)c2nnc3ccc(Cl)cc3n2)CC1 | 6.28%
Cc1cc(N2CCC(Cc3ncccn3)C2)ncn1 (stereo unspecified) | 0.146%
COc1ccc(CN2CCOCC3(CCN(C4CCOCC4)C3)C2)cc1 (stereo unspecified) | 0.466%
CCN(Cc1cnn(CC)c1)Cc1c(Cl)cncc1Cl | -2.65%
COC(=O)C(CNC(=O)Nc1nncs1)Cc1ccc(O)cc1 (stereo unspecified) | 16.9%
CN(C)c1cc2c(nn1)CCN(C(=O)C1Cc3ccccc3S1)C2 (stereo unspecified) | -9.52%
Cc1nnnn1-c1cc(NCc2cccc(C#N)c2)ccc1F | 7.09%
CC1CCCN(Cc2c(C3CCOCC3)[nH]c3ncccc23)C1 (stereo unspecified) | -2.03%

Structure (SMILES) | cytotoxicity at 10 µM
O=C1COC2(CCN(Cc3cccs3)CC2)CN1c1ccsc1 | -125%
Cc1nc2c(c(NCCc3nc4c(s3)CCCC4)n1)CCNCC2 | -7.33%
CC(=O)N(Cc1ncc(C)o1)C1CCN(Cc2ccncc2Cl)C1 (stereo unspecified) | 3.68%
CCCn1ncc(CN2C[C@@H]3CCCN3C[C@@H]2CCSC)c1C | 4.06%
O=C(c1cc(=O)c(OCc2ccccc2)co1)N1CCSCC1 | -0.295%
CCOC(=O)[C@H]1[C@@H](O)C(=O)N(C)C12CCN(C(=O)CC(C)(C)C)CC2 | -4.1%
CCNC(=O)c1ccc2c(c1)nc1n2CCN(Cc2ccco2)C1 | -5.64%
Cc1ccc(CNCC2Cn3nnc(-c4cnn(C)c4)c3CO2)o1 (stereo unspecified) | 2.42%
CC(C)N(CCNCc1ccc(C#N)cc1)C1CC1 | -2.54%
CC(C)CC(=O)N1CCN(Cc2csc(-c3ncccn3)n2)CC1 | 8.61%
Cc1cc(C)c(CNC(=O)C(C)Oc2ccccc2F)c(=O)[nH]1 (stereo unspecified) | 6.99%
O=C(CCC1CCN(Cc2ncc[nH]2)CC1)Nc1ccccc1Cl | -21.8%
CC(=O)c1cccc(OCCCC(=O)NCC2CCCN2C)c1 (stereo unspecified) | 0.71%
Cn1c(C2CCCN2C(=O)CN2CSCC2=O)nc2ccccc21 (stereo unspecified) | 7.81%
COc1ccc(-c2noc([C@@H](C)NS(=O)(=O)CC(C)C)c2C(=O)O)cc1 | -5.23%
Cc1cnn(CC2CN(Cc3nc(C)c(C)o3)CCO2)c1 (stereo unspecified) | -3.88%
c1c[nH]c2nc(C3CCCNC3)nc-2c1 (stereo unspecified) | 8.35%
Cc1ccnc(NC(=O)C2(n3cnnn3)CCCCC2)c1 | -0.0864%
COC(=O)c1ccc(CN(C)C(=O)c2cnsn2)cc1 | 9.59%

— ChEMBL document CHEMBL4513216, “Probing the Open Global Health Chemical Diversity Library for Multistage-Active Starting Points for Next-Generation Antimalarials” (ACS Infect Dis, 2020)
